Test system: Mus musculus
Assay: Protection against TNFalpha-induced mortality in ip dosed C57BL/6J mouse assessed as increase in survival rate administered as single dose 17 mins before TNFalpha injection measured every 30 mins up to 60 hrs post TNFalpha injection
Assay type: functional, organism-based
Method in brief: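 C57BL/6 mice, 6-8 weeks, ~20 g, randomized (n = 6~10). Given 5.5 μg mTNFα (~0.25 mg/kg) IV in endotoxin-free PBS, 0.2 mL. Compound IP 17 min before TNFα: either once at 6 mg/kg or […], 1, 3 mg/kg then every 12 h; vehicle controls. Survival checked every 30 min to 60 h.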

CCC(C)(C)C(=O)N(O)Cc1ccccc1
Activity: Dose-dependent effect
